Laboratory results taken from ChEMBL document CHEMBL4513216, “Probing the Open Global Health Chemical Diversity Library for Multistage-Active Starting Points for Next-Generation Antimalarials” (ACS Infect Dis, 2020).

Assay: Toxicity liver stage against HepG2, at 10uM
Format: cell-based
Set-up: test concentration 10 uM, cell line HepG2-A16-CD81EGFP
Conditions: human, HepG2-A16-CD81EGFP cells; read-out: INHIBITION
How it was run: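 Uninfected HepG2-A16-CD81EGFP cells, 3 × 10^3 per well, 1536-well, plated on prespotted compound at 10 μM final, parasite-free screening media added to match infected plates; puromycin 10 μM positive, DMSO 0.5% negative; run in parallel with 48 h PbLuc assay at 37 °C, 5% CO2; viability by CellTiter-Glo luminescence, normalized to controls.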

SMILES | cytotoxicity at 10 µM [%]
CCCN1CCN(C(=O)CCn2cccc2)CC1 | 6.14
Cc1occc1C(=O)N1C[C@@H](C(=O)N2CCCCO2)C[C@H]2OCC[C@H]21 | 12.1
O=C(c1ccno1)N1CCO[C@]2(CCC[C@@H]2COCc2ccncc2)C1 | 10.2
c1cncc(CN2CCCn3nnc(CN4CCCCC4)c3C2)c1 | 12.8
O=c1cc2c(nn1CN1CCN(c3ccccc3)CC1)CCC2 | 7.13
CC(C)CC1SCC(=O)Nc2c1cnn2C(C)C (configuration not stated) | 1.11
O=C(CSC1=NS(=O)(=O)c2cc(F)ccc2N1)Nc1cccc(Cl)c1 | 3.92
Cc1cc(S(=O)(=O)N2CCC(S(C)(=O)=O)CC2)ccc1F | 6.25
Cc1cc2nc(SCC(=O)N3CCCC3)n(-c3ccccc3)c(=O)c2[nH]1 | -6.34
O=C1N(Cc2cccnc2)CCC12CCCNC2 (configuration not stated) | 3.52
CN1CC(Oc2ccc(Cl)cc2)=NC(SCC(=O)Nc2ccccc2)=N1 | -0.943
Cc1nc(N2CCCC2)ncc1-c1cc(O)n2ncnc2n1 | 10.6
O=C(c1cnccn1)N1CCCC(C2=Nc3ccccc3S(=O)(=O)N2)C1 (configuration not stated) | -0.055
Cc1cc2ncc(CN(C)C)c(C3CCN(C)CC3)n2n1 | -1.19
O=C1CO[C@H]2CCN(C(=O)c3ccc4c(c3)CCCC4)CC[C@@H]2N1 | 0.905
CCN(Cc1ccccc1O)CC1(C)Cc2c(N)nc(N)nc2O1 (configuration not stated) | 2.15
CN1CCN(C2CCN(CC(O)c3ccccc3)CC2)C1=O (configuration not stated) | 1.76
CNc1nnc(SCc2nnc(C(C)(C)C)o2)s1 | -1.05
Cc1nc(C)n(CC2CCCN2Cc2ccc(F)cc2C#N)n1 (configuration not stated) | -2.59
COC(=O)C1CCCN1C(=O)c1ccc(Br)cc1F (configuration not stated) | 2.96
CCCOc1cc(CNC(=O)Nc2cccc(C(C)=O)c2)ccn1 | -1

SMILES | cytotoxicity at 10 µM [%]
CC(C)c1nnc2n1CCN(c1nc3ccccc3o1)C2 | 4.12
Cn1ccc(C(=O)Nc2nc(-c3ccc(Cl)cc3)n[nH]2)cc1=O | -12.3
CC(=O)N1CCCC(C(=O)N2CCC(=Cc3cccc(F)c3)CC2)C1 (configuration not stated) | 12
CCN1CCN(C2CCN(C(C(N)=O)c3ccc(F)cc3)CC2)C1=O (configuration not stated) | -20
CCOc1ccccc1C(=O)N1CCn2c(nnc2C(F)(F)F)C1 | -2.99
CC(=O)N1CCCN(S(=O)(=O)c2cc3ccccc3o2)CC1 | 18.8
COc1ccc(NC(=O)N(C)Cc2ccc(Br)o2)cn1 | 12
CCN(CC1CCOC1)C(=O)CSCC(=O)Nc1ccc(C)cc1 (configuration not stated) | -7.04
O=C(NCC(O)c1ccc(Cl)c(F)c1)NC1CC=CC1 (configuration not stated) | -2.41
CN(Cc1cccc(C#N)c1)Cn1nc(C(C)(C)C)ccc1=O | -1.64
CN(CCc1nccs1)C(=O)C1(C#N)CCCCC1 | 2.91
COc1ccc(C)cc1NC(=O)Cn1nc(C)c(C#N)c1N | -22.9
CC(NC(=O)Nc1nccs1)c1ccc(S(C)(=O)=O)cc1 (configuration not stated) | 7.04
CCOC1CCCN(C(=O)c2ccccc2NCc2cccnc2)C1 (configuration not stated) | 0.595
N#Cc1cccc(OCCN2CCNC(=O)C2c2cccs2)c1 (configuration not stated) | 6.76
Clc1ccc(Cc2nc(CNCCn3cccn3)cs2)cc1 | -1.86
CCCN(CC(=O)NC)C(=O)c1ccc(-c2ccsc2)nc1C | -14.3
N#CC1(C(=O)Nc2ccc(OC(F)F)cc2)CCCC1 | -11.1
c1csc(CNCC2COCc3c(-c4ccsc4)nnn3C2)n1 (configuration not stated) | -113
CC(C)C(=O)N1CCOC2(COCCN(c3ncccn3)C2)C1 (configuration not stated) | -114
COC[C@@]12CC[C@@H](N3CCOCC3)C[C@H]1CCN(c1ccc(Cl)cn1)C2 | -5.14

SMILES | cytotoxicity at 10 µM [%]
CCNc1ccnc(N2Cc3cnc(CC(C)C)nc3C2)n1 | 10.4
CCSc1ccc(C(=O)N2CCC3(CC2)[C@H](O)C[C@@H]3O)s1 | 1.34
CC(C)CC(O)C1CCN(C(=O)c2coc(CN3CCOCC3)c2)CC1 (configuration not stated) | -7.27
NC(=O)COc1ccc(CN2CC[C@@]3(O)CCCC[C@H]3C2)cc1Cl | -6.87
c1cc2c(cc1Cn1cc(C3CCCNC3)nn1)CCCO2 (configuration not stated) | -5.24
Cc1cc(NCCc2c(C)n[nH]c2C)nc(-c2cccnc2)n1 | -0.355
COc1ccc(CNC2CCCc3nc(N(C)C)ncc32)c(OC)c1 (configuration not stated) | 1.42
Cc1cc(NCCc2nnc(N)s2)nc(-c2cccnc2)n1 | -5.44
CCOCCn1c(=O)[nH]c2cc(C(=O)N(C)Cc3cc(C)[nH]n3)ccc21 | -0.673
Cc1cncc(C(=O)N2CCCC(C(=O)CCc3ccccc3)C2)c1 (configuration not stated) | -10.1
COc1ccc(C(=O)N2CC[C@H](CO)[C@H](O)C2)c(C)c1 | -11.5
CCCS(=O)(=O)NCC1CCOc2ccccc2C1 (configuration not stated) | -6.92
COc1ccc(Cl)cc1C(=O)N1CCOC2(CNCCOC2)C1 (configuration not stated) | -9.73
CN(C)[C@H]1CCCCN(C(=O)CCc2csc(N)n2)C1 | -7.59
Cc1cccc(CN2CCN(Cc3ccccc3)CC(O)C2)n1 (configuration not stated) | -8.42
Cc1cnn(C2CCCN(C(=O)CCc3c(C)noc3C)C2)c1 (configuration not stated) | -17.2
CCS(=O)(=O)CCN1CCCC1c1noc(C)n1 (configuration not stated) | -10.4
CN1CCOC(CNCc2coc(-c3ccccc3Cl)n2)C1 (configuration not stated) | -14.1
O=C(NCc1cc[nH]n1)NCC(O)c1ccc(F)cc1 (configuration not stated) | -12
CN(C)c1cc(CNC(=O)c2ccc(Br)cc2F)ccn1 | -26
Cc1nc(C)n(CC2CN(Cc3noc(C4CC4)n3)CCO2)n1 (configuration not stated) | -8.15

SMILES | cytotoxicity at 10 µM [%]
Cc1cc(NC(=O)CCN2CCCCC2Cn2cncn2)no1 (configuration not stated) | 4.23
CCNC(c1ccc(CC)cc1)c1cccnc1 (configuration not stated) | -5.4
CCn1nc2c(cc1=O)CN(CCCN1CCCC1=O)CC2 | -13.9
CN(Cc1nnc2n1CCC2)C(=O)c1ccc2c(c1)OCO2 | -18.2
Cc1cc(C)n(CCC(=O)N2CCCC(c3cc(C(N)=O)[nH]n3)C2)n1 (configuration not stated) | -29.3
Cc1occc1CNC(=O)NCCN(C)C1CCCC1 | -19.5
CC(C(N)=O)S(=O)(=O)Cc1cc(Cl)c2c(c1)OCO2 (configuration not stated) | -14.2
Cc1cc(NC(=O)NCc2ccccn2)n(C)n1 | 2.14
CN1CCCc2cc(CNC(=O)c3ccc(NC4CC4)nc3)ccc21 | -3.03
COc1cc(C)nc(N2CCN(C(=O)c3ccc(Cl)o3)CC2)n1 | -3.22
CN(Cc1cn2ccccc2n1)C1CCCN(c2cccnn2)C1 (configuration not stated) | -9.78
CN(C)c1ccc(C(=O)N2CCN(Cc3cscn3)CC2)cc1F | -11.7
Cc1ccc(CC(=O)N2CCCCC2c2nc(C)cs2)cn1 (configuration not stated) | 2.6
COc1ccc(CN2CCCn3nnc(COCC4CC4)c3C2)cc1 | -110
COCCNC(=O)[C@@H]1CN(Cc2sccc2C)C[C@H]2OCC[C@H]21 | 2.98
O=C(N1CCOCC1)[C@@]12CCO[C@@H]1CCN(C1CCC1)C2 | 3.33
CN(C)Cc1cnc2n1CCN(Cc1ccsc1)CC2 | -10.4
CN1CCO[C@@H]2CN(C(=O)NCc3ccccc3)CC[C@@H]2C1 | -104
O=C(c1ccc(F)cc1)N1C[C@H]2CCC[C@@]2(COCc2ccncc2)C1 | 8.04
